For 15 molecules, Activity and mortality results are on record in ChEMBL document CHEMBL3045973, “Synthesis and insecticidal activity of novel 4beta-halogenated benzoylamino podophyllotoxins against Pieris rapae Linnaeus” (2002).

For experiment [1], the system named is Pieris rapae. Description: Insecticidal activity against fifth-instar larvae of Pieris rapae fed on compound treated cabbage leaf assessed as delay in metamorophosis at 250 ppm dipped for 3 secs relative to control. The class given is functional, organism-based. The method, boiled down:
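Fifth-instar P. rapae larvae dosed by the leaf-dipping method at 250 ppm. Development time from larva to adulthood was compared with a control group.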

In experiment [2] the test system is Pieris rapae. Description: Insecticidal activity against fifth-instar larvae of Pieris rapae fed on compound treated cabbage leaf assessed as mortality at 250 ppm dipped for 3 secs measured after 15 days (reference value: 10 1.22%). The class given is functional.
In experiment [3] the test system is Pieris rapae. Kind of experiment: Insecticidal activity against fifth-instar larvae of Pieris rapae fed on compound treated cabbage leaf assessed as paralysis at 250 ppm dipped for 3 secs measured after 48 hr relative to control. It is filed as functional, organism-based.
Experiment [4] has as its system Pieris rapae. Kind of experiment: Insecticidal activity against fifth-instar larvae of Pieris rapae fed on compound treated cabbage leaf assessed as loss of body fluid at 250 ppm dipped for 3 secs measured after 48 hr relative to control. It is filed as functional, organism-based.
Experiment [5] has as its system Pieris rapae. Description: Insecticidal activity against fifth-instar larvae of Pieris rapae fed on compound treated cabbage leaf assessed as mortality at 250 ppm dipped for 3 secs measured after 5 days (reference value: 0%). The class given is functional.
In experiment [6] the test system is Pieris rapae. Kind of experiment: Insecticidal activity against fifth-instar larvae of Pieris rapae fed on compound treated cabbage leaf assessed as inhibition of reproduction in pupated adultoids at 250 ppm dipped for 3 secs relative to control. The class given is functional, organism-based.
For experiment [7], the system named is Pieris rapae. Kind of experiment: Insecticidal activity against fifth-instar larvae of Pieris rapae fed on compound treated cabbage leaf assessed as change in spontaneous movement at 250 ppm dipped for 3 secs measured after 24 hr relative to control. It is filed as functional, organism-based.
Experiment [8] concerns Pieris rapae. Description: Insecticidal activity against fifth-instar larvae of Pieris rapae fed on compound treated cabbage leaf assessed as immobilization at 250 ppm dipped for 3 secs measured after 48 hr relative to control. It is filed as functional, organism-based.
Experiment [9] has as its system Pieris rapae. Description: Insecticidal activity against fifth-instar larvae of Pieris rapae fed on compound treated cabbage leaf assessed as mortality at 250 ppm dipped for 3 secs measured after 10 days (reference value: 6.67 1.56%). It is filed as functional.

SMILES strings stand for the structures. Activity calls are given as the source filed them. The rule behind the calls is not given here.

Consider `COc1cc([C@@H]2c3cc4c(cc3[C@@H](NC(=O)c3cccc(I)c3)[C@H]3COC(=O)[C@H]23)OCO4)cc(OC)c1OC`, for which the result with Pieris rapae [1], with Pieris rapae [3], with Pieris rapae [4], with Pieris rapae [6], in the experiment on Pieris rapae [7] and in the experiment on Pieris rapae [8] was Active. Moreover, the mortality (usually the share of the test organisms that died) in the experiment with Pieris rapae [2] is 69.69%; in the experiment with Pieris rapae [5] it was 8.35%; in the experiment with Pieris rapae [9], 40.71%.

`COc1cc([C@@H]2c3cc4c(cc3[C@@H](NC(=O)c3cccc(Cl)c3)[C@H]3COC(=O)[C@H]23)OCO4)cc(OC)c1OC`: the result in the experiment with Pieris rapae [1], with Pieris rapae [3], with Pieris rapae [4], with Pieris rapae [6], in the experiment on Pieris rapae [7] and in the experiment on Pieris rapae [8] was Active. The mortality stood at 94.73% in the experiment with Pieris rapae [2], 16.56% in the experiment with Pieris rapae [5] and 54.25% with Pieris rapae [9].

Consider `COc1cc([C@@H]2c3cc4c(cc3[C@H](O)[C@H]3COC(=O)[C@H]23)OCO4)cc(OC)c1OC` [PODOFILOX], for which the outcome in the experiment with Pieris rapae [1], in the experiment with Pieris rapae [3], with Pieris rapae [4], in the experiment on Pieris rapae [6], in the experiment with Pieris rapae [7] and in the experiment with Pieris rapae [8] was Active. The mortality was found to be 74.74% in the experiment with Pieris rapae [2], 34.02% in the experiment with Pieris rapae [5] and 53.36% in the experiment on Pieris rapae [9].

Regarding `COc1cc([C@@H]2c3cc4c(cc3[C@@H](NC(=O)c3ccccc3Br)[C@H]3COC(=O)[C@H]23)OCO4)cc(OC)c1OC`, the result in the experiment with Pieris rapae [1], in the experiment with Pieris rapae [3], in the experiment with Pieris rapae [4], with Pieris rapae [6], in the experiment with Pieris rapae [7] and with Pieris rapae [8] was Active. Further, the figures for the mortality in the experiment with Pieris rapae [2], in the experiment on Pieris rapae [5] and with Pieris rapae [9] were 74.74%, 4.35% and 44.78%, respectively.

Turning to `COc1cc([C@@H]2c3cc4c(cc3[C@@H](NC(=O)c3ccc(I)cc3)[C@H]3COC(=O)[C@H]23)OCO4)cc(OC)c1OC`, the outcome in the experiment with Pieris rapae [1], in the experiment with Pieris rapae [3], in the experiment on Pieris rapae [4], in the experiment with Pieris rapae [6], in the experiment with Pieris rapae [7] and with Pieris rapae [8] was Active. The values for the mortality with Pieris rapae [2], in the experiment on Pieris rapae [5] and in the experiment on Pieris rapae [9] were 73.87%, 20.73% and 48.28%, respectively.

Take `COc1cc([C@@H]2c3cc4c(cc3[C@@H](NC(=O)c3cccc(F)c3)[C@H]3COC(=O)[C@H]23)OCO4)cc(OC)c1OC`: the result in the experiment with Pieris rapae [1], in the experiment on Pieris rapae [3], with Pieris rapae [4], with Pieris rapae [6], with Pieris rapae [7] and in the experiment on Pieris rapae [8] was Active. Further, the mortality in the experiment with Pieris rapae [2] came to 86.7%; in the experiment on Pieris rapae [5], 18.57%; in the experiment with Pieris rapae [9], 49.46%.

For `COc1cc([C@@H]2c3cc4c(cc3[C@@H](NC(=O)c3ccccc3F)[C@H]3COC(=O)[C@H]23)OCO4)cc(OC)c1OC`, the outcome in the experiment on Pieris rapae [1], with Pieris rapae [3], with Pieris rapae [4], in the experiment with Pieris rapae [6], in the experiment on Pieris rapae [7] and with Pieris rapae [8] was Active. Besides, the values for the mortality with Pieris rapae [2], in the experiment on Pieris rapae [5] and with Pieris rapae [9] were 68.42%, 22.68% and 46.41%, respectively.

Take `COc1cc([C@@H]2c3cc4c(cc3[C@@H](NC(=O)c3ccc(Cl)cc3)[C@H]3COC(=O)[C@H]23)OCO4)cc(OC)c1OC`: the outcome in the experiment with Pieris rapae [1], in the experiment with Pieris rapae [3], with Pieris rapae [4], in the experiment with Pieris rapae [6], in the experiment with Pieris rapae [7] and in the experiment with Pieris rapae [8] was Active. In addition, the values for the mortality with Pieris rapae [2], in the experiment with Pieris rapae [5] and in the experiment with Pieris rapae [9] were 94.95%, 36.84% and 72.08%, respectively.

Take `COc1cc([C@@H]2c3cc4c(cc3[C@@H](N)[C@H]3COC(=O)[C@H]23)OCO4)cc(OC)c1OC` [4BETA-NH2-PODOPHYLLOTOXIN]: the result in the experiment with Pieris rapae [1], with Pieris rapae [3], in the experiment on Pieris rapae [4], with Pieris rapae [6], in the experiment with Pieris rapae [7] and with Pieris rapae [8] was Active. In addition, the mortality is given as 49.48% in the experiment with Pieris rapae [2], 21.69% with Pieris rapae [5] and 36.43% in the experiment with Pieris rapae [9].

As for `COc1cc([C@@H]2c3cc4c(cc3[C@@H](NC(=O)c3ccccc3Cl)[C@H]3COC(=O)[C@H]23)OCO4)cc(OC)c1OC`, the result in the experiment with Pieris rapae [1], in the experiment on Pieris rapae [3], in the experiment with Pieris rapae [4], in the experiment on Pieris rapae [6], with Pieris rapae [7] and in the experiment on Pieris rapae [8] was Active. The figures for the mortality in the experiment on Pieris rapae [2], in the experiment with Pieris rapae [5] and with Pieris rapae [9] were 65.56%, 4.54% and 36.36%, respectively.

On to `COc1cc([C@@H]2c3cc4c(cc3[C@@H](NC(=O)c3ccc(Br)cc3)[C@H]3COC(=O)[C@H]23)OCO4)cc(OC)c1OC`, for which the result in the experiment with Pieris rapae [1], in the experiment on Pieris rapae [3], in the experiment on Pieris rapae [4], in the experiment on Pieris rapae [6], in the experiment with Pieris rapae [7] and with Pieris rapae [8] was Active. For the same molecule, the mortality in the experiment on Pieris rapae [2] amounted to 85.97%; in the experiment with Pieris rapae [5], 14.81%; in the experiment on Pieris rapae [9], 51.85%.

For `COc1cc([C@@H]2c3cc4c(cc3[C@@H](NC(=O)c3ccc(F)cc3)[C@H]3COC(=O)[C@H]23)OCO4)cc(OC)c1OC`, the outcome in the experiment with Pieris rapae [1], in the experiment with Pieris rapae [3], in the experiment with Pieris rapae [4], in the experiment with Pieris rapae [6], with Pieris rapae [7] and with Pieris rapae [8] was Active. Also, the values for the mortality in the experiment on Pieris rapae [2], in the experiment with Pieris rapae [5] and with Pieris rapae [9] were 66.76%, 11.11% and 44.74%, respectively.

As for `COc1cc([C@@H]2c3cc4c(cc3[C@@H](NC(=O)c3ccccc3I)[C@H]3COC(=O)[C@H]23)OCO4)cc(OC)c1OC`, the result in the experiment with Pieris rapae [1], with Pieris rapae [3], in the experiment on Pieris rapae [4], in the experiment with Pieris rapae [6], in the experiment on Pieris rapae [7] and with Pieris rapae [8] was Active. Also, the mortality amounted to 69.69% in the experiment with Pieris rapae [2], 12.62% in the experiment with Pieris rapae [5] and 48.36% with Pieris rapae [9].

On to `COc1cc([C@@H]2c3cc4c(cc3[C@@H](NC(=O)c3cccc(Br)c3)[C@H]3COC(=O)[C@H]23)OCO4)cc(OC)c1OC`, for which the result in the experiment on Pieris rapae [1], in the experiment with Pieris rapae [3], in the experiment with Pieris rapae [4], in the experiment with Pieris rapae [6], in the experiment on Pieris rapae [7] and in the experiment on Pieris rapae [8] was Active. Also, the mortality is 85.42% in the experiment on Pieris rapae [2], 46.15% in the experiment with Pieris rapae [5] and 69.23% with Pieris rapae [9].

In the case of `CCOP(=S)(OCC)Oc1ccc([N+](=O)[O-])cc1` [PARATHION], the mortality in the experiment on Pieris rapae [5] is 100%.
